{"source": "ChEMBL document CHEMBL1255469", "about": "“In vitro activity of a new isothiazoloquinolone, ACH-702, against Mycobacterium tuberculosis and other mycobacteria” (2010)", "key": {"[1]": {"tested_on": "Mycobacterium tuberculosis", "assay": "Antimicrobial activity against isoniazid or rifampin-resistant Mycobacterium tuberculosis clinical isolates after 7 days by broth microdilution assay", "type": "functional", "conditions": "168 h", "how_it_was_run": "(§1)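 Alamar Blue broth microdilution in 7H9GC broth (Middlebrook 7H9 base, glycerol, Casitone, 10% OADC). Drug stock 1 mg/ml in 100% DMSO, diluted in broth to a final 0.03 to 8 μg/ml. M. tuberculosis H37Rv served as the susceptible-strain control. Isoniazid and rifampin resistance was assigned beforehand by the proportion method.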"}, "[2]": {"tested_on": "Mycobacterium tuberculosis", "assay": "Antimicrobial activity against isoniazid and rifampin-resistant Mycobacterium tuberculosis clinical isolates after 7 days by broth microdilution assay", "type": "functional", "conditions": "168 h", "how_it_was_run": "as §1"}}, "data": [{"smiles": "COc1c(N2CC[C@@H](C(C)(C)N)C2)c(F)cc2c(=O)c3c(=O)[nH]sc3n(C3CC3)c12", "values": [{"measurement": "MIC50", "setting": "[1]", "value": 0.12, "unit": "µg/mL"}, {"measurement": "MIC90", "setting": "[1]", "value": 0.12, "unit": "µg/mL"}, {"measurement": "MIC50", "setting": "[2]", "value": 0.06, "unit": "µg/mL"}, {"measurement": "MIC90", "setting": "[2]", "value": 0.12, "unit": "µg/mL"}]}]}
